The record followed here is ChEMBL document CHEMBL1130234 (J Med Chem, 1997).

Some results are limits rather than exact numbers.

Data set [1] deals with T1, Arachidonate 5-lipoxygenase (Bos taurus, UniProt Q9BEG3).
T1 sequence (Q9BEG3 whole entry): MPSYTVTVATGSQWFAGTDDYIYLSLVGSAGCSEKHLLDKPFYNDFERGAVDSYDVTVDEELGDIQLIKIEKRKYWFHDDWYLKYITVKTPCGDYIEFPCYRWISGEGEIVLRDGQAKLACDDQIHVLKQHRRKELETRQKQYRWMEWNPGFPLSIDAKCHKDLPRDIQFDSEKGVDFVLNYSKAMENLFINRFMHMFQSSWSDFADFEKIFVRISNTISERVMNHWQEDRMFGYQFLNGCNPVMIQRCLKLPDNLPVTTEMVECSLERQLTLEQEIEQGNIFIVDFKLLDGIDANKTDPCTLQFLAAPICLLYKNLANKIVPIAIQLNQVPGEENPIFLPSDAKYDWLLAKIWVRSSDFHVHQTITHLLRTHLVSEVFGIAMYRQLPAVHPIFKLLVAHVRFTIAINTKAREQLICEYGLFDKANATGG
As to the kind of experiment: 5-LO inhibitory activity was determined by inhibition of LTB4 biosynthesis in bovine polymorphonuclear leukocytes (PMNL). In kind it is functional, cell-based. In outline: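 LTB4 biosynthesis measured in bovine polymorphonuclear leukocytes, with NDGA as the standard inhibitor; N = 3 or more, significance versus control at P < 0.01.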

Data set [2] can be described thus: Partition coefficient (logP). The note with it: octanol/water. In kind it is physicochemical.
For data set [3], the system named is HaCaT. As to the kind of experiment: Cytotoxic activity (2 uM) was measured by the amount of LDH (mU) release in HaCaT cells. In kind it is functional, Homo sapiens. In outline: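 HaCaT cells exposed to test compound at 2 μM; LDH activity (mU) released into the culture medium measured and compared with vehicle control; N = 3.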
Data set [4] relates to HaCaT. Description: Antiproliferative (inhibition of cell growth) activity against HaCaT cells (human keratinocyte line). In kind it is functional, cell-based. The method, boiled down: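 HaCaT human keratinocytes treated for 48 h. Proliferation assessed by directly counting dispersed cells under a phase-contrast microscope; N = 3, significance versus control at P < 0.01.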

The nature of data set [5]: Antioxidant potential was assessed from reducing activity against 2,2,di-phenyl-1-picrylhydrazyl.

Usually IC50 stands for the concentration at which inhibition is half-maximal. The low end stands for greater potency in that assay, the high end for weaker potency in that assay. Usually logP stands for the decadic logarithm of the partition coefficient of the neutral form, usually between octanol and water. Low readings indicate a more hydrophilic compound, high ones a more lipophilic compound. `CC(=O)Oc1cccc2c1C(=O)c1c(O)cccc1C2`: the IC50 in data set [1] was found to be 6 µM; in the data set on HaCaT [4], 800 nM. In data set [2], this compound came in with a logP of 3.25. For the same compound, the LDH with HaCaT [3] turned out to be 243 mU. Moreover, in data set [5], the kDPPH was 16.1 M⁻¹ s⁻¹.

Turning to `O=C1c2c(O)cccc2C(C2c3cccc(O)c3C(=O)c3c(O)cccc32)c2cccc(O)c21`, the IC50 in data set [1] was above 30 µM; in the data set on HaCaT [4], 600 nM. The log partition coefficient (logP) in data set [2] came out at 5.01. Further, the LDH in the data set with HaCaT [3] stood at 263 mU. The compound also had a kDPPH in data set [5] below 1 M⁻¹ s⁻¹.

For the compound `CCCCC(=O)C1c2cccc(O)c2C(=O)c2c(O)cccc21`, the IC50 in data set [1] is above 30 µM; in the data set on HaCaT [4] it was 4400 nM. In data set [2], this compound yielded a lipophilicity (logP) of 4.12. The compound further gave an LDH in the data set with HaCaT [3] of 214 mU. This compound also displayed a kDPPH in data set [5] of 7 M⁻¹ s⁻¹.

On to `COC(=O)c1cc(O)c2c(c1)Cc1cccc(O)c1C2=O`, for which the results for the IC50 (in data set [1]; in the data set on HaCaT [4]) were above 30 µM and 700 nM, respectively. Moreover, in data set [2], the logP amounted to 4.54. The compound also yielded an LDH in the data set with HaCaT [3] of 340 mU. In data set [5], this compound displayed a kDPPH above 100 M⁻¹ s⁻¹.

Consider `O=C1c2c(O)cccc2C(Cc2ccccc2)(Cc2ccccc2)c2cccc(O)c21`, for which the IC50 in data set [1] was above 30 µM; in the data set with HaCaT [4], above 5000 nM. Also, the logP in data set [2] was 4.33. This compound yielded an LDH with HaCaT [3] of 167 mU. Further, the kDPPH in data set [5] is below 2 M⁻¹ s⁻¹.

`O=C1c2c(O)cccc2Cc2cc(CO)cc(O)c21`: the IC50 in data set [1] is 30 µM; in the data set on HaCaT [4], 700 nM. The same compound gave a logP in data set [2] of 3.37. The LDH in the data set with HaCaT [3] stood at 376 mU. Besides, in data set [5], the kDPPH was 20.1 M⁻¹ s⁻¹.

Turning to `O=C1c2c(O)cccc2C(Cc2ccccc2)c2cccc(O)c21`, the IC50 in data set [1] is above 30 µM; in the data set on HaCaT [4], above 5000 nM. In data set [2], this compound yielded a logP of 4.5. Besides, the LDH in the data set on HaCaT [3] turned out to be 135 mU. In addition, the kDPPH in data set [5] is below 2 M⁻¹ s⁻¹.

`O=C1c2cccc(O)c2C(=O)c2c(O)cccc21` [DANTHRON]: the concentration for half-maximal inhibition (IC50) was above 30 µM in data set [1] and above 5000 nM in the data set with HaCaT [4]. The logP in data set [2] was determined as 4.16. The LDH in the data set on HaCaT [3] worked out at 170 mU. Further, in data set [5], the kDPPH was below 2 M⁻¹ s⁻¹.

Turning to `CC(=O)C1c2cccc(O)c2C(=O)c2c(O)cccc21`, the IC50 in data set [1] is 18 µM; in the data set on HaCaT [4], 2600 nM. This compound came in with a logP in data set [2] of 3.49. The same compound gave an LDH with HaCaT [3] of 317 mU. In data set [5], the kDPPH is 17.6 M⁻¹ s⁻¹.

Turning to `CC(=O)Oc1cccc2c1C(=O)c1c(cccc1OC(C)=O)C2`, the IC50 in data set [1] turned out to be 9 µM; in the data set with HaCaT [4], 700 nM. The compound also had a logP in data set [2] of 2.4. The compound further yielded an LDH in the data set on HaCaT [3] of 314 mU. The compound further showed a kDPPH in data set [5] of 3.6 M⁻¹ s⁻¹.

Take `Cc1cc(O)c2c(c1)Cc1cccc(O)c1C2=O`: the figures for the IC50 (in data set [1]; in the data set with HaCaT [4]) were above 30 µM and 1500 nM, respectively. The same compound showed a logP in data set [2] of 4.8. Further, in the data set with HaCaT [3], the LDH is 211 mU. In addition, the kDPPH in data set [5] was 15.3 M⁻¹ s⁻¹.

Take `COc1cccc2c1Cc1c(OC)cccc1C2=O`: the IC50 in data set [1] was 8 µM; with HaCaT [4] it was above 5000 nM. The same compound had a logP in data set [2] of 3.68. This compound had an LDH in the data set with HaCaT [3] of 137 mU. Also, in data set [5], the kDPPH was below 2 M⁻¹ s⁻¹.
